# The entries come from a sample that favours hits as a whole.
# Yeast lifespan up – yeast lifespan extension; S. cerevisiae growth with nicotinamide, OD615; deaD strain in restrictive glucose medium; inhibition of the nicotinamide effect, % at 10 µM; actives 0.68% (n = 130,000);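 active = inhibition above a set limit, placed 3 SD over the median of all compounds, cut at about 26% in these data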;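 note: 0% = nicotinamide-treated wells and 100% = cells grown without nicotinamide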
#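 System: Modified budding yeast, DeaD strain | Buffer or medium: Restrictive glucose medium | Also added: 1.5 mM nicotinamide | Doses: 10 µM single point, 0.25% DMSO | Schedule: 48 h compound exposure at 30 °C, humidified | Detection: Absorbance at 615 nm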
# Yeast growth inh – chemicals that inhibit yeast BB579 growth in restrictive medium (lifespan-shortening candidates); S. cerevisiae BB579 growth, OD615, 48 h; inhibition, % at 10 µM; actives 0.51% (n = 140,000); AID 804;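 active = inhibition above a set limit, 3 SD over the mean compound inhibition, cut at about 44% in these data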
#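 System: Saccharomyces cerevisiae DeaD strain BB579, replicative lifespan model yeast. Buffer or medium: restrictive glucose-based CSMM-D medium. Doses: one dose, 10 µM compound with 0.25% DMSO. Timing: 4 h preincubation and 48 h exposure at 30 °C. Detection: turbidity as optical density at 615 nm. Benchmarks: amphotericin B 10 µg/mL, positive.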
# PostGolgi yeast – growth inhibition of a yeast mutant, post-Golgi transport screen | inhibition, % at 10 µM | post-Golgi transport phenotypic cell assay | actives 0.9% (n = 98,000) | AID 739;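 note: yeast cells grown in 1536-well plates; yeast grown about 18 h at 30C before absorbance read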
# PostGolgi ctrl – growth of the yeast control strain, post-Golgi counter-screen; inhibition, % at 10 µM; actives 5% (n = 98,000); AID 738; efflux-deficient yeast background strain, growth absorbance A615, 16 h
# Starred values were filed as active, the others as inactive; / = no result shown. Cut-off read from the data, not from the text of the source, unless noted: active = inhibition above about 30%; inactive = the rest.
SMILES,Yeast lifespan up,Yeast growth inh,PostGolgi yeast,PostGolgi ctrl
CCOC(=O)c1c(-n2c(C)cc(C=C3C(=O)NC(=S)NC3=O)c2C)sc2c1CCCC2,39,-71,97*,42*
CC1=CC(=C2C(=O)NC(=S)NC2=O)C=C(C(F)(F)F)N1C,-12,-50,40*,11
CCOC(=O)c1nc2ccccc2c(=O)n1-c1cccc(C)c1,0,22,-4,1
O=C1NC(=O)N(c2ccccc2)C(=O)/C1=C/c1ccc(Sc2ccccc2)o1,32*,12,-1,10
COc1ccc(OC)c(C2=NOC(C(=O)N3CCC4(CC3)OCCO4)C2)c1 (configuration not stated),-7,-17,1,-2
COc1cc2[nH]c(=O)n(-c3cccc(Cl)c3)c(=O)c2cc1OC,-18,-54,-11,17
CC(C)N1C(=O)/C(=C/C=C/c2ccco2)C(=O)N(Cc2ccco2)C1=O,50,-37,-4,0
COC(=O)C1C2c3ccccc3OC1(C)N=c1s/c(=C/c3cnn(C)c3C)c(=O)n12 (configuration not stated),-13,-40,4,48*
Cc1nn(Cc2ccccc2Cl)c(C)c1C(=O)OCC(=O)NC1CCCC(C)C1C (configuration not stated),-3,7,/,/
COc1cc2[nH]c(=O)n(-c3ccccc3)c(=O)c2cc1OC,-24,12,31*,1
Cc1ccc(-c2nc3ccc(Cl)cc3n2OC(=O)N(C)C)cc1,92*,-44,8,5
CCc1cccc(C)c1NC(=S)N1CC2CC(C1)c1cccc(=O)n1C2 (configuration not stated),-5,-9,/,/
O=C(C1CCC(=O)N1Cc1ccccc1Cl)N1CCC2(CC1)OCCO2 (configuration not stated),-6,-22,-2,4
Cc1nn(Cc2ccc(Cl)cc2Cl)c(Cl)c1C(=O)NC1CCCc2ccccc21 (configuration not stated),3,-21,/,/
CCCOP(=O)(O)c1c([N+](=O)[O-])cc(C(F)(F)F)cc1[N+](=O)[O-] (tested in a mixture with another compound),1,-5,5,0
COc1ccc(CCN(C)Cc2c(F)cccc2F)cc1OC,-10,-44,9,-5
OC(c1ccc(F)cc1)(c1ccc(F)cc1)[C@@H]1CCCN1,-14,-42,-3,-1
CN(Cc1ccccc1)C(=C(Cl)Cl)/C(=C1/NCCN1Cc1ccc(Cl)nc1)[N+](=O)[O-],-3,-32,2,6
CCCCn1c(NS(=O)(=O)c2ccc(C)cc2)c(C(=O)OCC)c2nc3ccccc3nc21,93*,-75,/,/
O=C(c1csc2c1CCCCC2)N1CCC2(CC1)OCCO2,5,-17,3,0
Cc1ccnc(-n2c(C)cc(C=C3C(=O)N(C)C(=S)N(C)C3=O)c2C)c1,30*,-29,5,9
CCN1C(=O)C(=C/C=C/c2ccco2)C(=O)N(CC)C1=S,34*,-30,/,/
CCOC(=O)c1c(N)n(Cc2ccco2)c2nc3ccccc3nc12,-21,-37,11,47*
Cc1ccc(N2C(=O)/C(=C/c3ccc(CN(CCC#N)S(C)(=O)=O)o3)C(=O)NC2=S)cc1,-11,27,-5,6
CC(c1ccccc1F)n1cc(C(=O)Nc2ccc3nc[nH]c3c2)nn1 (configuration not stated),-4,-11,-3,30*
SMILES,Yeast lifespan up,Yeast growth inh,PostGolgi yeast,PostGolgi ctrl
O=C(CNC(=O)OCc1ccccc1)NCC(=O)Nc1ccc(Br)cc1C(=O)c1ccccc1,-3,-29,/,/
O=P(Nc1c(Cl)cccc1Cl)(c1ccccc1)c1nc2c(s1)CCCC2 (configuration not stated),7,-36,-5,14
CCCOC(=O)c1c(N)n(Cc2cccs2)c2nc3ccccc3nc12,6,-34,2,48*
Cc1ccc(NC(=O)CSc2nnc([C@@H](N)Cc3c[nH]c4ccccc34)o2)c(C)c1,-4,-16,-21,0
CC(=O)C1C2c3ccccc3OC1(C)N=c1s/c(=C/c3cnn(C)c3)c(=O)n12 (configuration not stated),5,-20,2,11
O=C(CNC(=O)c1ccccc1)Nc1ccc(Br)cc1C(=O)c1ccccc1,-17,-62,-5,31*
CCC(C)N1C(=O)NC(=O)C2(Cc3c(ccc4ccccc34)N(C)C2)C1=O (configuration not stated),-13,-40,3,33*
O=P(Nc1ccccc1Cl)(c1ccccc1)c1nc2c(s1)CCCC2 (configuration not stated),-21,-38,8,33*
O=C(CNC(=O)OCc1ccccc1)Nc1ccc(Br)cc1C(=O)c1ccccc1,-13,-25,-3,37*
CN(C)c1ccc(NC(=O)CN2C(=O)CN=C(c3ccccc3)c3cc(Cl)ccc32)cc1,0,-6,11,9
CCCCCSc1cc(OC)c(CCNC)cc1OC,-3,-10,-2,11
Cc1cc(NC(=O)CCC(=O)N2CCC3(CC2)OCCO3)no1,-18,-38,2,3
Cc1ccc(/C=C2\C(=O)NC(=S)N(c3ccccc3F)C2=O)s1,41*,55*,/,/
COc1ccc(-n2c(O)c(/C=C/C=Nc3ccccc3)c(=O)[nH]c2=O)cc1,-2,-17,/,/
COC(=O)c1c(C)[nH]c(C(=O)C(Cc2ccccc2)N(C)C)c1C (configuration not stated),-2,-31,5,11
CN1C(=O)/C(=C/c2cccn2-c2ccc3ccccc3c2)C(=O)NC1=S,49*,-10,98*,4
CC12CCC3C(CCC4C/C(=N/O)CCC43C)C1CCC2O (configuration not stated),5,-8,/,/
CC(C)(C)C(O)C(Oc1ccc(Cl)cc1)n1cncn1 (configuration not stated),-21,91*,104*,98*
CN1CCC(OC(=O)C2c3ccccc3Oc3ccccc32)CC1,-10,-2,-38,11
CCCCn1c(NC(=O)c2ccco2)c(C(=O)OCC)c2nc3ccccc3nc21,-17,-32,14,12
O=C1NC(=O)C2(C(=O)N1)C(c1ccc(F)cc1)NC(=S)NC2c1ccc(F)cc1 (configuration not stated),3,-60,9,4
O=C1NC(=O)N(c2cccc(Cl)c2)C(=O)/C1=C\c1ccc(Sc2nc3ccccc3[nH]2)o1,0,-3,/,/
CC(=O)Nc1ccccc1OP1(=O)COc2ccccc2OC1,0,3,1,24
CC(C)CC1C(C#N)=C(N)Oc2c1c(=O)oc1ccccc21 (configuration not stated),18,-87,-3,41*
O=P(NCc1ccccc1)(Oc1ccccc1)Oc1ccccc1,27*,-7,/,/
CCCCCCCSc1cc(OC)c(CCNC)cc1OC,-7,37,0,49*
CCN1/C(=C\C=C\C2=[N+](CC)c3ccccc3C2(C)C)C(C)(C)c2ccccc21,22,-16,99*,96*
CCCCC1(CCCC)C(=O)NC(=Nc2cccc(C)c2)NC1=O,-7,-38,47*,7
CCn1c(O)c(C=Nc2ccc(N3CCOCC3)c(Br)c2)c(=O)n(CC)c1=S,-11,-9,1,37*

# Assay outcomes from PubChem.
